These results are taken from ChEMBL document CHEMBL1147718, “Design, synthesis, antibacterial, and QSAR studies of myristic acid derivatives” (2006).

What all share (format): functional
Holding throughout (settings): read-out: -Log MIC (converted)

The test system of one assay is Staphylococcus aureus. Briefly: Antibacterial activity against Staphylococcus aureus. In outline:
(§1)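 Serial dilution MIC in double strength nutrient broth-IP against S. aureus, M. luteus and E. coli. Derivatives dissolved in DMSO as […] stock. Activity reported as −log MIC.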

For another assay, the system named is Micrococcus luteus. Briefly: Antibacterial activity against Micrococcus luteus. An outline of the steps:
as §1

For another assay, the system named is Escherichia coli. Briefly: Antibacterial activity against Escherichia coli. In outline: as §1

In brackets after ≈: the same amount, converted by molar mass.

The MIC is the lowest concentration found to suppress growth. Turning to `CCCCCCCCCCCCCC(=O)OCCCCC` [PENTYL TETRADECANOATE], the MIC in the assay with Staphylococcus aureus was 2000 µM (≈ 596 µg/mL); in the assay with Micrococcus luteus it was 2000 µM (≈ 596 µg/mL); with Escherichia coli it was 3020 µM (≈ 901 µg/mL).
Consider `CCCCCCCCCCCCCC(=O)NCCC`, for which the MIC in the assay with Staphylococcus aureus was 2570 µM (≈ 693 µg/mL); in the assay on Micrococcus luteus, 2570 µM (≈ 693 µg/mL); with Escherichia coli, 3720 µM (≈ 1000 µg/mL).
`CCCCCCCCCCCCCC(=O)OCCC` [PROPYL TETRADECANOATE]: the MIC is 2340 µM (≈ 634 µg/mL) in the assay with Staphylococcus aureus, 2340 µM (≈ 634 µg/mL) in the assay on Micrococcus luteus and 4570 µM (≈ 1240 µg/mL) in the assay on Escherichia coli.
Consider `CCCCCCCCCCCCCC(=O)Nc1ccc([N+](=O)[O-])cc1`, for which the values for the MIC in the assay on Staphylococcus aureus, in the assay with Micrococcus luteus and with Escherichia coli were 1380 µM (≈ 481 µg/mL), 1740 µM (≈ 606 µg/mL) and 2750 µM (≈ 960 µg/mL), respectively.
With `CCCCCCCCCCCCCC(=O)Nc1ccc(Cl)cc1`, the MIC in the assay on Staphylococcus aureus was 1480 µM (≈ 500 µg/mL); with Micrococcus luteus, 1480 µM (≈ 500 µg/mL); in the assay on Escherichia coli it was 2690 µM (≈ 910 µg/mL).
With `CCCCCCCCCCCCCC(N)=O` [TETRADECANAMIDE], the minimal inhibitory concentration (MIC) is 2570 µM (≈ 584 µg/mL) in the assay on Staphylococcus aureus, 5130 µM (≈ 1170 µg/mL) with Micrococcus luteus and 3090 µM (≈ 703 µg/mL) with Escherichia coli.
Turning to `CCCCCCCCCCCCCC(=O)Nc1cccc(Cl)c1`, the MIC with Staphylococcus aureus is 1480 µM (≈ 500 µg/mL); in the assay on Micrococcus luteus, 1170 µM (≈ 397 µg/mL); with Escherichia coli, 2690 µM (≈ 910 µg/mL).
Take `CCCCCCCCCCCCCC(=O)Nc1ccccc1Cl`: the MIC in the assay with Staphylococcus aureus was 1480 µM (≈ 500 µg/mL); in the assay with Micrococcus luteus, 1780 µM (≈ 601 µg/mL); in the assay on Escherichia coli, 2690 µM (≈ 910 µg/mL).
On to `CCCCCCCCCCCCCC(=O)Nc1ccccc1[N+](=O)[O-]`, for which the MIC with Staphylococcus aureus was 1380 µM (≈ 481 µg/mL); with Micrococcus luteus, 1740 µM (≈ 606 µg/mL); in the assay on Escherichia coli, 3470 µM (≈ 1210 µg/mL).
In the same order, the values of `CCCCCCCCCCCCCC(=O)OCCCCCCCC` [OCTYL TETRADECANOATE] are 1170 µM (≈ 400 µg/mL), 1170 µM (≈ 400 µg/mL) and 2340 µM (≈ 798 µg/mL).
For the molecule `CCCCCCCCCCCCCC(=O)OCCCC` [BUTYL TETRADECANOATE], the MIC is 2630 µM (≈ 748 µg/mL) in the assay with Staphylococcus aureus, 4370 µM (≈ 1240 µg/mL) in the assay on Micrococcus luteus and 3550 µM (≈ 1010 µg/mL) in the assay with Escherichia coli.
In the same order, the values of `CCCCCCCCCCCCCC(=O)NCCCC` are 2140 µM (≈ 606 µg/mL), 2450 µM (≈ 696 µg/mL) and 3550 µM (≈ 1010 µg/mL).
As for `CCCCCCCCCCCCCC(=O)OCC` [ETHYL TETRADECANOATE], the MIC is 3890 µM (≈ 998 µg/mL) in the assay with Staphylococcus aureus, 2450 µM (≈ 629 µg/mL) in the assay with Micrococcus luteus and 2450 µM (≈ 629 µg/mL) in the assay with Escherichia coli.
For the molecule `O=C(O)c1cn(C2CC2)c2cc(N3CCNCC3)c(F)cc2c1=O` [CIPROFLOXACIN], the MIC with Staphylococcus aureus, in the assay on Micrococcus luteus and in the assay on Escherichia coli was 468 µM (≈ 155 µg/mL) in each case.
On to `CCCCCCCCCCCCCC(=O)OCCC(C)C` [ISOPENTYL TETRADECANOATE], for which the MIC was 1660 µM (≈ 495 µg/mL) in the assay with Staphylococcus aureus, 2000 µM (≈ 596 µg/mL) in the assay on Micrococcus luteus and 3020 µM (≈ 901 µg/mL) in the assay on Escherichia coli.
As for `CCCCCCCCCCCCCC(=O)Nc1ccccc1OC`, the results for the MIC in the assay on Staphylococcus aureus, with Micrococcus luteus and with Escherichia coli were 1510 µM (≈ 505 µg/mL), 1780 µM (≈ 593 µg/mL) and 2400 µM (≈ 800 µg/mL), respectively.
As for `CCCCCCCCCCCCCC(=O)OCc1ccccc1` [BENZYL TETRADECANOATE], the MIC with Staphylococcus aureus was 1580 µM (≈ 505 µg/mL); with Micrococcus luteus, 1860 µM (≈ 593 µg/mL); with Escherichia coli, 2510 µM (≈ 800 µg/mL).
On to `CCCCCCCCCCCCCC(=O)OC(C)C` [ISOPROPYL MYRISTATE], for which the MIC is 2240 µM (≈ 605 µg/mL) in the assay on Staphylococcus aureus, 2240 µM (≈ 605 µg/mL) in the assay with Micrococcus luteus and 3720 µM (≈ 1000 µg/mL) in the assay on Escherichia coli.
Take `CCCCCCCCCCCCCC(=O)NN` [TETRADECANEHYDRAZIDE]: the values for the MIC in the assay with Staphylococcus aureus, with Micrococcus luteus and in the assay on Escherichia coli were 4170 µM (≈ 1010 µg/mL), 5130 µM (≈ 1240 µg/mL) and 4170 µM (≈ 1010 µg/mL), respectively.
For the molecule `CCCCCCCCCCCCCC(=O)N(CC)CC`, the results for the MIC in the assay on Staphylococcus aureus, in the assay with Micrococcus luteus and with Escherichia coli were 2630 µM (≈ 746 µg/mL), 2140 µM (≈ 606 µg/mL) and 2240 µM (≈ 635 µg/mL), respectively.
Take `CCCCCCCCCCCCCC(=O)OCC(C)C` [ISOBUTYL TETRADECANOATE]: the results for the MIC with Staphylococcus aureus, with Micrococcus luteus and with Escherichia coli were 1740 µM (≈ 494 µg/mL), 1740 µM (≈ 494 µg/mL) and 3160 µM (≈ 900 µg/mL), respectively.
For `CCCCCCCCCCCCCC(=O)OC` [METHYL TETRADECANOATE], the values for the MIC in the assay on Staphylococcus aureus, in the assay with Micrococcus luteus and with Escherichia coli were 4170 µM (≈ 1010 µg/mL), 5130 µM (≈ 1240 µg/mL) and 4170 µM (≈ 1010 µg/mL), respectively.
For the molecule `CCCCCCCCCCCCCC(=O)OCCCCCCC` [HEPTYL TETRADECANOATE], the MIC in the assay on Staphylococcus aureus is 1230 µM (≈ 402 µg/mL); with Micrococcus luteus, 1510 µM (≈ 494 µg/mL); in the assay on Escherichia coli, 2450 µM (≈ 802 µg/mL).
Turning to `CCCCCCCCCCCCCC(=O)O` [MYRISTIC ACID], the MIC in the assay with Staphylococcus aureus is 3310 µM (≈ 756 µg/mL); with Micrococcus luteus it was 3310 µM (≈ 756 µg/mL); in the assay on Escherichia coli, 5500 µM (≈ 1260 µg/mL).
With `CCCCCCCCCCCCCC(=O)OCCCCCC` [HEXYL TETRADECANOATE], the MIC in the assay on Staphylococcus aureus was 1580 µM (≈ 495 µg/mL); with Micrococcus luteus, 1290 µM (≈ 403 µg/mL); with Escherichia coli, 2570 µM (≈ 803 µg/mL).
As to `CCCCCCCCCCCCCC(=O)Nc1ccc(OC)cc1`, the MIC with Staphylococcus aureus is 1510 µM (≈ 505 µg/mL); in the assay on Micrococcus luteus, 1780 µM (≈ 593 µg/mL); in the assay with Escherichia coli it was 2400 µM (≈ 800 µg/mL).
For `CCCCCCCCCCCCCC(=O)Nc1cccc([N+](=O)[O-])c1`, the MIC was 2750 µM (≈ 960 µg/mL) with Staphylococcus aureus, 3470 µM (≈ 1210 µg/mL) in the assay with Micrococcus luteus and 2750 µM (≈ 960 µg/mL) in the assay with Escherichia coli.
As to `CCCCCCCCCCCCCC(=O)Nc1ccccc1`, the minimum inhibitory concentration (MIC) in the assay with Staphylococcus aureus is 1950 µM (≈ 592 µg/mL); in the assay with Micrococcus luteus, 1950 µM (≈ 592 µg/mL); in the assay on Escherichia coli, 3160 µM (≈ 960 µg/mL).
